The results in this text go back to ChEMBL document CHEMBL1131381, “Design and synthesis of potent, selective inhibitors of endothelin-converting enzyme” (J Med Chem, 1998).

Test [1] has as its target T1, Endothelin-converting enzyme 1 (Homo sapiens) (UniProt P42892).
T1 sequence (whole entry): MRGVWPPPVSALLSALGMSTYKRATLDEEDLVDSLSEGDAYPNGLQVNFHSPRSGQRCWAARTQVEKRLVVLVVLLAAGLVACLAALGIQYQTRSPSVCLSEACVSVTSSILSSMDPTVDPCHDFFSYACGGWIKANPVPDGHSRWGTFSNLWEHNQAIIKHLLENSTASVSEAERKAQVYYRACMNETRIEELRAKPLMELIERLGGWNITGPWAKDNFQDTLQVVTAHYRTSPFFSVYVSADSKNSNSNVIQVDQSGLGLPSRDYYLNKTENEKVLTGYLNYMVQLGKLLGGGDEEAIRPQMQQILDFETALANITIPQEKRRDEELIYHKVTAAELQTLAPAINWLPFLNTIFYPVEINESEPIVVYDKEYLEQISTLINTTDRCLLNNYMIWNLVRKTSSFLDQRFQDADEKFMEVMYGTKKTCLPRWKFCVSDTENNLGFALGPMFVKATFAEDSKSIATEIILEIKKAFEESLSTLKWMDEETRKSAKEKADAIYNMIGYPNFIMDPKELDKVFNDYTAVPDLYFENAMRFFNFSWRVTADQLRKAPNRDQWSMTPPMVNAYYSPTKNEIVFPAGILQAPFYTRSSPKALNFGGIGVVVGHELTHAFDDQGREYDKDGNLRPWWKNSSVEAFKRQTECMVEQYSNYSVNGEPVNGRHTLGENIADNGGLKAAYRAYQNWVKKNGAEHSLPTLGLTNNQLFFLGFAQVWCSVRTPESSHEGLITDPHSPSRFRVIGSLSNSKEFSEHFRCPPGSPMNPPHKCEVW
Put plainly: Inhibitory activity (1 uM) was assessed on CHO cells expressing in recombinant human Endothelin-converting enzyme 1 (ECE-1). It counts as cell-based.

The nature of test [2]: Ratio of inhibitory activities against endothelin converting enzyme-1(ECE-1) and neutral endopeptidase (NEP).
The next test concerns the target Neprilysin (Homo sapiens, UniProt P08473). Put plainly: Inhibitory activity against neutral endopeptidase (NEP).
Test [3] concerns the target T2, Endothelin-converting enzyme 1 (Homo sapiens, UniProt P42892).
T2 sequence (P42892 whole entry): T1 sequence (whole entry)
Briefly: Inhibitory activity was assessed on CHO cells expressing recombinant human Endothelin-converting enzyme 1 (ECE-1). The test is classed as cell-based. The method, boiled down:
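Membrane preparation (10 µg protein) from CHO cells expressing human ECE-1 was preincubated with compound for 20 min at room temperature in 50 mM Tes pH 7.0 with 0.005% Triton X-100. Human big ET-1 was added to a final 0.2 µM for 2 h at 37 °C. ET-1 formed was measured by [¹²⁵I]ET-1 radioimmunoassay.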

Test [4] concerns the target T3, Neprilysin (Rattus norvegicus) (UniProt P07861).
T3 sequence (whole entry): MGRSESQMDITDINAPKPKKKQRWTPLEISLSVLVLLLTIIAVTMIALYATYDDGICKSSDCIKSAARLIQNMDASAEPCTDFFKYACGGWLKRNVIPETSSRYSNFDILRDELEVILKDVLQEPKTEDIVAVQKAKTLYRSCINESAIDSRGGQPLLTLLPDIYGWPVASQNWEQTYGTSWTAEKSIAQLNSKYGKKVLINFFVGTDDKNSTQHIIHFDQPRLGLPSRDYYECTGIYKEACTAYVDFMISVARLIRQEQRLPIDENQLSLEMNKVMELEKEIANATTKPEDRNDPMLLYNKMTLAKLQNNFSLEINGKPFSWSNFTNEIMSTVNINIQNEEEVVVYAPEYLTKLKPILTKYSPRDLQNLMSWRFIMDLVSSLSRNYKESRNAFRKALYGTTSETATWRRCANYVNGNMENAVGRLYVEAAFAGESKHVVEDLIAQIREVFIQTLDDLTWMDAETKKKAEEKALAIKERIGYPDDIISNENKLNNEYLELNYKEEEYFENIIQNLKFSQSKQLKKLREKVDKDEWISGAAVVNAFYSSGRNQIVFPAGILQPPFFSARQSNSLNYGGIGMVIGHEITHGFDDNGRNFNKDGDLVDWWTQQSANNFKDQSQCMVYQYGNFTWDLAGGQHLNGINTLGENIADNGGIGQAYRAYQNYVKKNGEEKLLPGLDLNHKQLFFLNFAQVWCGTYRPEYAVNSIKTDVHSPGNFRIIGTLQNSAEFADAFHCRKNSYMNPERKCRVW
Put plainly: Inhibitory activity (10 uM) against rat neutral endopeptidase (NEP).

Neprilysin, sequence (P08473 whole entry): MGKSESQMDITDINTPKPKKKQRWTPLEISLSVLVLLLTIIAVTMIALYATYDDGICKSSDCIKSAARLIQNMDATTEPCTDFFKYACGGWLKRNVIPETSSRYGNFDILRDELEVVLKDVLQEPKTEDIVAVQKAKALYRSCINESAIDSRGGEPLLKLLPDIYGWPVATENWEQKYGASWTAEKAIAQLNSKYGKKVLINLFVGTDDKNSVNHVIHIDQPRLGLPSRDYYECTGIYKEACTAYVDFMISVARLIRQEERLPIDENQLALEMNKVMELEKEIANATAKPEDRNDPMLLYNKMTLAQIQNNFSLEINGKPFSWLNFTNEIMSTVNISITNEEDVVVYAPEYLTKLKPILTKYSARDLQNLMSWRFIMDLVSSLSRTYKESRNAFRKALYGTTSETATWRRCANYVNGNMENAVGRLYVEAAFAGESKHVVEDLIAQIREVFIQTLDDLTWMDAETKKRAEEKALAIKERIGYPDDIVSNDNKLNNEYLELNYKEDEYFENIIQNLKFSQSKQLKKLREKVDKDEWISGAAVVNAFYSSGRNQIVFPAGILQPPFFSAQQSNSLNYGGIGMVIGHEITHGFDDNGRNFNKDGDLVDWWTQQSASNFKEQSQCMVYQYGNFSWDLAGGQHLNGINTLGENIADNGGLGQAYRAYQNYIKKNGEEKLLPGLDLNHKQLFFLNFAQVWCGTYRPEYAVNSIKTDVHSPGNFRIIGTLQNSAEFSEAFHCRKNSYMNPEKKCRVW

In the case of `O=C(NCCc1ccc(-c2ccccc2)cc1)[C@H](CCCc1ccccc1F)NCP(=O)(O)O`, in test [1], the inhibition (commonly the drop in the measured response relative to a control, in per cent) is 8%.
For `O=C(NCc1ccccc1)[C@H](CC#Cc1ccccc1F)NCP(=O)(O)O`, in test [2], the Selectivity came out at 220. Besides, the IC50 (usually the concentration that gives 50% inhibition) against Neprilysin worked out at 55000 nM; in test [3], 250 nM.
For `O=C(NCCc1ccccn1)[C@H](CC#Cc1ccc(F)cc1F)NCP(=O)(O)O`, in that order: 32, 10000 nM and 310 nM.
Regarding `O=C(O)[C@H](CC#Cc1ccc(F)cc1F)NCP(=O)(O)O`, in test [2], the Selectivity came to 153. For the same compound, the results for the IC50 (on Neprilysin; in test [3]) were 26000 nM and 170 nM, respectively.
As for `O=P(O)(O)CN[C@@H](CC#Cc1ccccc1F)c1nnn[nH]1`, the Selectivity in test [2] was 0.1. The IC50 against Neprilysin was 14 nM; in test [3], 150 nM.
Consider `O=C(O)CN1C(=O)[C@@H](NC(=O)[C@H](CC#Cc2ccc(F)cc2F)NCP(=O)(O)O)CCc2ccccc21`, for which, in test [2], the Selectivity turned out to be 9. The IC50 at Neprilysin came out at 730 nM; in test [3] it was 82 nM.
Consider `CC(C)[C@H](NC(=O)[C@H](CC#Cc1ccccc1F)NCP(=O)(O)O)C(=O)O`, for which the Selectivity in test [2] was determined as 57. Also, the IC50 amounted to 6300 nM against Neprilysin and 110 nM in test [3].
With `Cc1ccc(C#CC[C@H](NCP(=O)(O)O)c2nn[nH]n2)cc1`, in test [1], the inhibition was 45%.
`CC(C)C[C@H](NC(=O)[C@H](CC#Cc1cccc(F)c1)NCP(=O)(O)O)C(=O)O`: the IC50 in test [3] was 400 nM.
As to `O=C(O)[C@H](CC#Cc1ccccc1F)NCP(=O)(O)O`, in test [2], the Selectivity was 46. For the same compound, the figures for the IC50 (against Neprilysin; in test [3]) were 11000 nM and 240 nM, respectively.
As to `O=C(NCCc1ccc(-c2ccccc2)cc1)[C@H](CC#Cc1ccccc1F)NCP(=O)(O)O`, the Selectivity in test [2] turned out to be 197. The IC50 is 6500 nM at Neprilysin and 33 nM in test [3].
Consider `CC(C)C[C@H](NC(=O)[C@H](CC#Cc1ccccc1)NCP(=O)(O)O)C(=O)O`, for which the Selectivity in test [2] was found to be 1.9. The IC50 against Neprilysin is 948 nM; in test [3] it was 510 nM.
Consider `O=C(NCCc1cccc2ccccc12)[C@H](CC#Cc1ccccc1F)NCP(=O)(O)O`, for which the Selectivity in test [2] is 82. In addition, the IC50 against Neprilysin is 10700 nM; in test [3] it was 130 nM.
In the case of `CN(CCc1ccccc1)C(=O)[C@H](CC#Cc1ccccc1F)NCP(=O)(O)O`, in test [1], the inhibition stood at 3%.
In the case of `O=C(NCCc1ccccc1)[C@H](CC#Cc1ccc(F)cc1F)NCP(=O)(O)O`, in test [3], the IC50 is 110 nM.
Take `COc1ccc(CCNC(=O)[C@H](CC#Cc2ccc(F)cc2F)NCP(=O)(O)O)cc1OC`: the inhibition in test [4] stood at 21%. In test [3], the half-maximal inhibitory concentration (IC50) was determined as 160 nM.
`CC(C)C[C@H](NC(=O)[C@H](CC#Cc1ccccc1Cl)NCP(=O)(O)O)C(=O)O` gave an inhibition in test [4] of 38%. Besides, the IC50 in test [3] was determined as 4300 nM.
With `O=C(NCCc1c[nH]c2ccccc12)[C@H](CC#Cc1ccccc1F)NCP(=O)(O)O`, the Selectivity in test [2] was 132. In addition, the IC50 on Neprilysin amounted to 10000 nM; in test [3] it was 76 nM.
Regarding `CC(C)C[C@H](NC(=O)[C@H](CC#Cc1ccc(F)cc1F)NCP(=O)(O)O)C(=O)O`, the Selectivity in test [2] worked out at 131. The IC50 was 6700 nM at Neprilysin and 51 nM in test [3].
Consider `O=C(NCCCCc1ccccc1)[C@H](CC#Cc1ccccc1F)NCP(=O)(O)O`, for which the inhibition in test [1] was found to be 0%.
`O=C(O)[C@H](Cc1ccc2ccccc2c1)NC(=O)[C@H](CC#Cc1ccccc1F)NCP(=O)(O)O`: in test [2], the Selectivity was 52. Besides, the IC50 was found to be 1300 nM against Neprilysin and 25 nM in test [3].
On to `CSCC[C@H](NC(=O)[C@H](CC#Cc1ccccc1F)NCP(=O)(O)O)C(=O)O`, for which the Selectivity in test [2] was 18. For the same compound, the IC50 was determined as 4060 nM on Neprilysin and 230 nM in test [3].
Consider `COc1ccccc1C#CC[C@H](NCP(=O)(O)O)c1nn[nH]n1`, for which, in test [1], the inhibition was 0%.
With `O=C(NCCCc1ccccc1)[C@H](CC#Cc1ccc(F)cc1F)NCP(=O)(O)O`, the IC50 in test [3] came out at 150 nM.
Turning to `O=C(O)[C@H](CC#Cc1ccccc1F)NC(=O)[C@H](CC#Cc1ccccc1F)NCP(=O)(O)O`, the Selectivity in test [2] is 225. The IC50 against Neprilysin stood at 6300 nM; in test [3], 28 nM.
Regarding `O=C(NCCc1ccc2ccccc2c1)[C@H](CC#Cc1ccc(F)cc1F)NCP(=O)(O)O`, the Selectivity in test [2] is 132. Moreover, the IC50 is 7000 nM on Neprilysin and 53 nM in test [3].
Regarding `O=C(NCCc1ccccc1)[C@H](CC#Cc1ccccc1F)NCP(=O)(O)O`, the Selectivity in test [2] came out at 83. Moreover, the IC50 came out at 19000 nM on Neprilysin and 230 nM in test [3].
Turning to `CC(C)C[C@H](NC(=O)[C@H](CC#Cc1ccccc1F)NCP(=O)(O)O)C(=O)O`, the IC50 in test [3] worked out at 120 nM.
As to `O=C(O)[C@H](CC1CCCCC1)NC(=O)[C@H](CC#Cc1ccc(F)cc1F)NCP(=O)(O)O`, the Selectivity in test [2] came to 148. Besides, the IC50 on Neprilysin was determined as 2070 nM; in test [3], 14 nM.
Turning to `O=P(O)(O)CN[C@@H](CC#Cc1ccccc1)c1nn[nH]n1`, the Selectivity in test [2] was 0.3. Besides, the IC50 was found to be 170 nM against Neprilysin and 590 nM in test [3].
`O=C(NCCc1ccc(-c2ccccc2)cc1)[C@H](CC#Cc1ccc(F)cc1F)NCP(=O)(O)O`: the Selectivity in test [2] was 89. The IC50 against Neprilysin turned out to be 2500 nM; in test [3], 28 nM.
Take `CC(C)C[C@H](NC(=O)[C@H](CC#Cc1ccc(F)cc1F)NCP(=O)(O)O)C(=O)N[C@@H](C)C(=O)O`: the Selectivity in test [2] was 725. Also, the figures for the IC50 (on Neprilysin; in test [3]) were 5800 nM and 8 nM, respectively.
For `O=C(O)[C@H](Cc1ccc(-c2ccccc2)cc1)NC(=O)[C@H](CC#Cc1ccccc1F)NCP(=O)(O)O`, in that order: 19, 250 nM and 13 nM.
For `O=C(NCCc1ccc(Br)cc1)[C@H](CC#Cc1ccc(F)cc1F)NCP(=O)(O)O` the same measures were 20, 860 nM and 43 nM.
Consider `O=C(NCCc1c[nH]c2ccccc12)[C@H](CC#Cc1ccc(F)cc1F)NCP(=O)(O)O`, for which the Selectivity in test [2] was 87. Moreover, the IC50 came to 9700 nM against Neprilysin and 111 nM in test [3].
For `O=C(O)[C@H](Cc1ccccc1)NC(=O)[C@H](CC#Cc1ccccc1F)NCP(=O)(O)O`, the Selectivity in test [2] was found to be 21. The IC50 against Neprilysin came out at 1200 nM; in test [3], 56 nM.
Regarding `CC(C)CCNC(=O)[C@H](CC#Cc1ccc(F)cc1F)NCP(=O)(O)O`, in test [2], the Selectivity came to 164. Besides, the IC50 against Neprilysin came to 23000 nM; in test [3] it was 140 nM.
As to `O=P(O)(O)C(CCc1cccc2ccccc12)N[C@@H](Cc1ccc(-c2ccccc2)cc1)c1nnn[nH]1` (stereo not given in full), the Selectivity in test [2] is 0.29. The IC50 turned out to be 5 nM at Neprilysin and 17 nM in test [3].
On to `O=C(NCCc1ccc(Br)cc1)[C@H](CC#Cc1ccccc1F)NCP(=O)(O)O`, for which, in test [2], the Selectivity is 364. For the same compound, the IC50 at Neprilysin amounted to 40000 nM; in test [3], 110 nM.
Regarding `O=C(NCCc1cccc2ccccc12)[C@H](CC#Cc1ccc(F)cc1F)NCP(=O)(O)O`, the Selectivity in test [2] came out at 182. In addition, the IC50 on Neprilysin worked out at 6200 nM; in test [3] it was 34 nM.
